From ChEMBL document CHEMBL4610013, “Heteroarylamide smoothened inhibitors: Discovery of N-[2,4-dimethyl-5-(1-methylimidazol-4-yl)phenyl]-4-(2-pyridylmethoxy)benzamide (AZD8542) and N-[5-(1H-imidazol-2-yl)-2,4-dimethyl-phenyl]-4-(2- pyridylmethoxy)benzamide (AZD7254)” (Bioorg Med Chem, 2020)

How the values were obtained:
[1] = Lipophilicity, logD of compound; type: physicochemical; conditions: octanol/water
[2] = Metabolic stability in rat liver microsomes assessed as intrinsic clearance; type: ADME, Microsome; conditions: read-out: CLH
[3] = Metabolic stability in human liver microsomes assessed as intrinsic clearance; type: ADME, Microsome; conditions: read-out: CLH
[4] = Drug level in mouse plasma at 40 mg/kg, po administered as single dose measured after 1 hr; type: ADME, organism-based
In short: (§1)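 Plasma was taken from Colo205 tumour-bearing female nude mice sacrificed 1 or 8 h after a single 40 mg/kg oral dose. Drug concentrations were measured in µM.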

[5] = Metabolic stability in human hepatocytes assessed as intrinsic clearance measured per million cells; type: ADME, cell-based, Hepatocyte; conditions: read-out: CLH
[6] = Clearance in mouse; type: ADME, organism-based; conditions: in vivo
[7] = Oral bioavailability in rat; type: ADME, organism-based; conditions: in vivo
[8] = Drug level in mouse plasma at 40 mg/kg, po administered as single dose measured after 8 hrs; type: ADME, organism-based; in short: as §1
[9] = Half life in mouse; type: ADME, organism-based; conditions: in vivo
[10] = Metabolic stability in rat hepatocytes assessed as intrinsic clearance measured per million cells; type: ADME, cell-based, Hepatocyte; conditions: read-out: CLH
[11] = Oral bioavailability in mouse; type: ADME, organism-based; conditions: in vivo
[12] = Clearance in rat; type: ADME; conditions: in vivo
[13] = Half life in rat; type: ADME; conditions: in vivo
[14] = Clearance in dog; type: ADME, Canis lupus familiaris; conditions: in vivo
[15] = Oral bioavailability in dog; type: ADME, organism-based, Canis lupus familiaris; conditions: in vivo
[16] = Half life in dog; type: ADME, Canis lupus familiaris; conditions: in vivo
[17] = Volume of distribution at steady state in dog; type: ADME, Canis lupus familiaris; conditions: in vivo, read-out: Vdss
[18] = Volume of distribution at steady state in rat; type: ADME; conditions: in vivo, read-out: Vdss
[19] = Volume of distribution at steady state in mouse; type: ADME, organism-based; conditions: in vivo, read-out: Vdss
[20] = Metabolic stability in mouse hepatocytes assessed as intrinsic clearance measured per million cells; type: ADME, cell-based, Hepatocyte; conditions: read-out: CLH
[21] = Volume of distribution at steady state in guinea pig; type: ADME, Cavia porcellus; conditions: in vivo, read-out: Vdss
[22] = Clearance in guinea pig; type: ADME, Cavia porcellus; conditions: in vivo
[23] = test system: MDR1; experiment: Apparent permeability in LLC-PK1 cells expressing MDR1; type: ADME, cell-based, Sus scrofa; conditions: pig
In short: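 The cells were MDR1-LLC PK1, a line engineered to express the P-gp efflux pump. Permeability was taken as apical-to-basolateral Papp (10⁻⁶ cm/s), and the efflux ratio was also derived.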

[24] = Metabolic stability in dog hepatocytes assessed as intrinsic clearance measured per million cells; type: ADME, cell-based, Canis lupus familiaris, Hepatocyte; conditions: read-out: CLH
[25] = Half life in guinea pig; type: ADME, Cavia porcellus; conditions: in vivo

logD [1] | microsomal CLint [2] | microsomal CLint [3] | concentration at 1 h [4] | concentration at 8 h [8] | Compound | also measured
2.8 |  |  |  |  | Cc1ccc(-c2nccn2C)cc1NC(=O)c1ccc(OCc2ccccn2)cc1 | 
> 3 | 155 µL/min/mg | 88 µL/min/mg |  |  | Cc1cc(C)c(-c2cccc(N)n2)cc1NC(=O)c1ccc(OCc2ccccn2)cc1 | 
2.8 |  |  | 10.3 µM | 18.8 µM | CS(=O)(=O)c1ccc(C(=O)Nc2ccc(Cl)c(-c3ccccn3)c2)c(Cl)c1 [VISMODEGIB] | hepatocyte CLint [5]: < 1 µL/min/1e6 cells; clearance [6]: 5.6 mL/min/kg; bioavailability [7]: 49%; half-life [9]: 1 h; hepatocyte CLint [10]: 16 µL/min/1e6 cells; bioavailability [11]: 33%; clearance [12]: 2 mL/min/kg; half-life [13]: 1.9 h
2.8 |  |  | 2.9 µM | 0.28 µM | Cc1cc(C)c(-c2cnc(C)n2C)cc1NC(=O)c1ccc(OCc2ccccn2)cc1 | hepatocyte CLint [5]: 12 µL/min/1e6 cells; hepatocyte CLint [10]: 32 µL/min/1e6 cells
> 3.5 | 21 µL/min/mg | 30 µL/min/mg |  |  | Cc1cc(C)c(-c2nc3ccccc3[nH]2)cc1NC(=O)c1ccc(OCc2ccccn2)cc1 | 
3.1 |  |  |  |  | Cc1cc(Cl)c(-c2cn(C)cn2)cc1NC(=O)c1ccc(OCc2ccccn2)cc1 | 
> 3 | 78 µL/min/mg | 62 µL/min/mg |  |  | Cc1cc(C)c(-c2cccnc2)cc1NC(=O)c1ccc(OCc2ccccn2)cc1 | 
2.9 |  |  |  |  | Cc1ccc(-c2[nH]cnc2C)cc1NC(=O)c1ccc(OCc2ccccn2)cc1 | 
> 3 | 147 µL/min/mg | 513 µL/min/mg |  |  | Cc1csc(-c2cc(NC(=O)c3ccc(OCc4ccccn4)cc3)c(C)cc2C)n1 | 
2.8 |  |  | 3.3 µM | 0.14 µM | Cc1ccc(-c2ncc[nH]2)c(C)c1NC(=O)c1ccc(OCc2ccccn2)cc1 | 
> 3 |  |  |  |  | Cc1cc(Cl)c(-c2ncc[nH]2)cc1NC(=O)c1ccc(OCc2ccccn2)cc1 | 
2.5 |  |  | 63 µM | 16 µM | Cc1ccc(-c2cn(C)cn2)cc1NC(=O)c1ccc(OCc2ccccn2)cc1 | 
3 |  |  |  |  | Cc1nc(-c2ccc(C)c(NC(=O)c3ccc(OCc4ccccn4)cc3)c2)c[nH]1 | 
3.1 |  |  | 22.3 µM | 1.9 µM | Cc1cc(C)c(-c2ncc[nH]2)cc1NC(=O)c1ccc(OCc2ccccn2)cc1 | clearance [14]: 4 mL/min/kg; bioavailability [15]: 100%; half-life [16]: 3.3 h; Vd [17]: 0.9 L/kg; hepatocyte CLint [5]: 9 µL/min/1e6 cells; Vd [18]: 1.2 L/kg; clearance [6]: 31 mL/min/kg; bioavailability [7]: 100%; Vd [19]: 1.6 L/kg; hepatocyte CLint [20]: 6.6 µL/min/1e6 cells; Vd [21]: 1.8 L/kg; clearance [22]: 18 mL/min/kg; half-life [9]: 0.7 h; hepatocyte CLint [10]: 18 µL/min/1e6 cells; Papp [23]: 7.5 ×10⁻⁶ cm/s; bioavailability [11]: 75%; hepatocyte CLint [24]: 1.4 µL/min/1e6 cells; clearance [12]: 24 mL/min/kg; half-life [25]: 1.5 h; half-life [13]: 1.1 h
> 3 | 296 µL/min/mg | 209 µL/min/mg |  |  | Cc1cc(C)c(-c2ccccn2)cc1NC(=O)c1ccc(OCc2ccccn2)cc1 | 
3 |  |  | 94 µM | 16 µM | Cc1cc(C)c(-c2cn(C)cn2)cc1NC(=O)c1ccc(OCc2ccccn2)cc1 | clearance [14]: 4.7 mL/min/kg; bioavailability [15]: 32%; half-life [16]: 1.4 h; Vd [17]: 0.5 L/kg; hepatocyte CLint [5]: 6 µL/min/1e6 cells; Vd [18]: 0.2 L/kg; clearance [6]: 6.1 mL/min/kg; bioavailability [7]: 90%; Vd [19]: 0.4 L/kg; hepatocyte CLint [20]: < 1 µL/min/1e6 cells; Vd [21]: 0.5 L/kg; clearance [22]: 1.6 mL/min/kg; half-life [9]: 0.8 h; hepatocyte CLint [10]: 19 µL/min/1e6 cells; Papp [23]: 16.5 ×10⁻⁶ cm/s; bioavailability [11]: 70%; hepatocyte CLint [24]: 10 µL/min/1e6 cells; clearance [12]: 1.7 mL/min/kg; half-life [25]: 4.2 h; half-life [13]: 2.4 h
3.3 |  |  |  |  | Cc1cc(Cl)c(-c2cn(C)c(C)n2)cc1NC(=O)c1ccc(OCc2ccccn2)cc1 | 
2.8 |  |  |  |  | Cc1ccc(-c2c[nH]cn2)cc1NC(=O)c1ccc(OCc2ccccn2)cc1 | 
3 |  |  | 58 µM | 20 µM | Cc1cc(F)c(-c2ncc[nH]2)cc1NC(=O)c1ccc(OCc2ccccn2)cc1 | hepatocyte CLint [10]: 14 µL/min/1e6 cells
3.2 |  |  |  |  | Cc1cc(Cl)c(-c2nccn2C)cc1NC(=O)c1ccc(OCc2ccccn2)cc1 | 
2.7 |  |  |  |  | Cc1ccc(-c2cn(C)c(C)n2)cc1NC(=O)c1ccc(OCc2ccccn2)cc1 | 
> 3 | 55 µL/min/mg | 20 µL/min/mg | 5.5 µM | 0.23 µM | Cc1cc(C)c(-c2c[nH]nc2C)cc1NC(=O)c1ccc(OCc2ccccn2)cc1 | 
> 3 | 271 µL/min/mg | 122 µL/min/mg |  |  | Cc1cc(C)c(-c2c(C)nn(C)c2C)cc1NC(=O)c1ccc(OCc2ccccn2)cc1 | 
2.6 | 8 µL/min/mg | < 4 µL/min/mg | 33 µM | 2.7 µM | Cc1cc(C)c(-c2ccc(N)nn2)cc1NC(=O)c1ccc(OCc2ccccn2)cc1 | 
3 |  |  |  | 7.5 µM | Cc1ccc(-c2ncc[nH]2)cc1NC(=O)c1ccc(OCc2ccccn2)cc1 | 
3.2 | 32 µL/min/mg | 9 µL/min/mg |  |  | Cc1cc(C)c(-c2ccc(N)cn2)cc1NC(=O)c1ccc(OCc2ccccn2)cc1 | 
2.8 |  |  | 1.8 µM | 0.08 µM | Cc1ccc(-c2cnc(C)n2C)cc1NC(=O)c1ccc(OCc2ccccn2)cc1 | 
